PREPL inhibitor = PREPL enzyme inhibitors, primary screen, biochemical, fluorescence polarization; recombinant PREPL, fluorescence polarization activity-based probe; inhibition, % at 5.96 µM; 320,000 tested, 0.68% active; AID 2751, 2010; in the data active = inhibition above about 43%;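 note: 0% = enzyme with DMSO and 100% = wells lacking enzyme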
Target sequence (Q4J6C6 whole entry, looked up): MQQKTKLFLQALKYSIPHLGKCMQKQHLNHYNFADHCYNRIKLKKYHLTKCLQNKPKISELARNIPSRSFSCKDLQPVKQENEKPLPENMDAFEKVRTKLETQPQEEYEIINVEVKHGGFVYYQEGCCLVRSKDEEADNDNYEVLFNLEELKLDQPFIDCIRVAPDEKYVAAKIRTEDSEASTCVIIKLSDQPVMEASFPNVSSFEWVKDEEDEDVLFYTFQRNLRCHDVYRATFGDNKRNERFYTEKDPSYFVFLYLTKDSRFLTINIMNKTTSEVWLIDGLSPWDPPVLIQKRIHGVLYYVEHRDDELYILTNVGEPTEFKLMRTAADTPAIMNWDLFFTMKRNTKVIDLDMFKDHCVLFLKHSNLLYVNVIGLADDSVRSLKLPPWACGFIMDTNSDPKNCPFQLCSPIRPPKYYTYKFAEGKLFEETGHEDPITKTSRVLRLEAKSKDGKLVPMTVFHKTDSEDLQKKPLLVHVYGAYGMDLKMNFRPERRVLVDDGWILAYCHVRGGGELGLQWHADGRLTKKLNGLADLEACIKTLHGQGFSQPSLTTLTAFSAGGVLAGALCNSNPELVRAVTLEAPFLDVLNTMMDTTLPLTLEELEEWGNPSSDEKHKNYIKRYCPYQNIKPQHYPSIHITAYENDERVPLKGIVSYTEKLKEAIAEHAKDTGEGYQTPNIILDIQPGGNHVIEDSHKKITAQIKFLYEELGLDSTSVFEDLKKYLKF
IDE cell activ = human IDE activators in live cells, primary screen, fluorescence polarization, HEK cells, FAbeta-B substrate; AID 493087, 2011; FAbeta-B cleavage; 0% vehicle, 100% cell-free pure enzyme wells; Insulin-degrading enzyme (Homo sapiens), P14735; activation, % at 5.96 µM; 340,000 tested, 0.073% active;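 active = activation above the mean of all tested compounds plus 3 SD, set per screening campaign, cut at about 17% in these data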
IDE inh = human IDE inhibitors in live cells, primary screen, fluorescence polarization, HEK cells, FAbetaB substrate. FAbetaB cleavage. inhibition, % at 5.59 µM. AID 434962, 2010. 320,000 tested, 0.41% active. Insulin-degrading enzyme (Homo sapiens), P14735;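 active = percent inhibition above the average of all tested compounds plus 3 SD, set per screening campaign, cut at about 16% in these data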;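 note: IDE supplied by intact live HEK cells; FP after avidin binding of uncleaved biotin substrate so inhibition keeps polarization high; 0% = DMSO wells and 100% = 60 µM reference IDE inhibitor Ii1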
ARFGAP1 inhibitor = inhibitors of rat ARFGAP1 GAP activity, primary screen, biochemical, fluorescence polarization, GDP tracer; Arfgap1-stimulated ARF1 GTP hydrolysis, GDP FP detection; inhibition, % at 16.5 µM; 360,000 tested, 0.26% active;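 active = inhibition above a per-plate limit, mean inhibition of low control wells plus 3 SD, cut at about 25% in these data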;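 note: 0% = DMSO wells with enzyme and 100% = wells lacking Arfgap1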
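material = rat Arfgap1 catalytic domain, aa 1-136 | also added = human ARF1(Δ1-17)-GTP substrate | compound dosing = one concentration, 16.5 µM, DMSO 1.26% | times = GTP hydrolysis reaction 2 h at 25 °C | measured by = FP, GDP Alexa 633 tracer displaced from anti-GDP antibody, 620/688 nm | evaluation = percent inhibition of Arfgap1-stimulated GTP hydrolysis | replication = single well per compound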
ASAP1 GAP inh = inhibitors of human ASAP1 ArfGAP activity, primary screen, biochemical, fluorescence polarization. Arf-GAP with SH3 domain, ANK repeat and PH domain-containing protein 1 (Homo sapiens), …. ASAP1-stimulated ARF1 GTP hydrolysis, GDP FP detection. inhibition, % at 16.5 µM. 360,000 tested, 0.19% active. AID 624377, 2012; in the data active = inhibition above about 25%;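 note: 0% = vehicle with enzyme and substrate and 100% = no enzyme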
ARFGAP1 inh conf = ARFGAP1 inhibitor hit confirmation, biochemical, fluorescence polarization, triplicate; shares compounds with ARFGAP1 inhibitor; inhibition, % at 16.5 µM; 890 tested, 30% active; ARFGAP1-stimulated ARF1 GTP hydrolysis, GDP tracer FP;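 active = average inhibition over triplicates above the hit cutoff set in the earlier primary screen, cut at about 25% in these data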;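 note: 0% = Arfgap1 plus ARF1-GTP with DMSO and 100% = wells lacking Arfgap1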
* = called active by the depositor; x = no result given. Shown are actives, neighbours in structure and some others; about 1.2% of the full set was active somewhere.

SMILES | PREPL inhibitor | IDE cell activ | IDE inh | ARFGAP1 inhibitor | ASAP1 GAP inh | ARFGAP1 inh conf
Cc1ccc(C(C)C)c(OCc2ccc(C(=O)N/N=C/c3ccc(O)cc3O)cc2)c1 | 13 | 2 | -4 | 30* | 22 | 32*
CCOc1ccc(CNC(=O)CCCn2nc(C)c3c(C)n(-c4ccc(C)cc4)nc3c2=O)cc1 | 4 | 5 | 6 | 9 | -10 | x
Cn1ccc2c(-c3cncc4ccccc34)cc3c(c21)C1CCC3C1 (configuration not stated) | x | x | x | 32* | 1 | -3
COc1ccc(NS(=O)(=O)c2cccc(C(=O)N/N=C(\C)c3ccncc3)c2)cc1 | -2 | 5 | 3 | 39* | 6 | 6
CC(C)CC(NC(=O)c1ccccc1)C(=O)OCC(=O)Nc1ccc(S(N)(=O)=O)cc1 (configuration not stated) | -5 | 2 | -4 | -2 | 8 | x
O=C(O)c1ccc(NC(=O)c2cccc(S(=O)(=O)Nc3ccc(C(=O)O)cc3)c2)cc1 | 11 | 0 | 5 | -15 | -8 | x
CC(C)c1ccc(-c2csc3ncnc(N4CCN(C)CC4)c23)cc1 | -40 | -4 | 4 | 2 | -2 | x
CCn1cnc2cc(NCc3ccc(N(C)C)cc3)ccc21 | 27 | 1 | 9 | 0 | -13 | x
Cc1cc(C(=O)Nc2ccc(C#N)cc2)on1 | x | -1 | x | 1 | -3 | x
COc1ccccc1NS(=O)(=O)c1cc(NC(=O)c2cc(=O)[nH]c3ccccc23)ccc1N1CCOCC1 | -10 | 2 | -3 | 28* | 15 | 9
Cc1[nH][nH]c(=O)c1C(c1c(C)[nH][nH]c1=O)c1cn(Cc2cccc3ccccc23)c2ccccc12 | 11 | 1 | 2 | 15 | 16 | x
CN1CCc2c(C#N)c(N3CCCCC3)nc(N3CCOCC3)c2C1 | 1 | x | 3 | x | x | x
CCC1CCC2(CC1)NC(=O)N(CC(=O)Nc1cccc(S(=O)(=O)N(C)c3ccccc3)c1)C2=O (configuration not stated) | -4 | -4 | -1 | 41* | 6 | -1
COc1ccc(NC(=O)c2ccc(NC(=O)COC(=O)CC(NC(=O)c3ccccc3Cl)c3ccccc3)cc2)cc1 (configuration not stated) | 1 | -2 | 2 | 26* | 12 | 5
CCC(C)C(=O)Nc1cc(OC)c(OC)cc1C(=O)O (configuration not stated) | -6 | 2 | -2 | 28* | -4 | 7
S=C(NCc1ccncc1)Nc1cc(Cl)cc(Cl)c1 | -38 | -1 | -2 | 25* | 10 | 5
COc1ccc(-c2c(-c3ccc(OCC(=O)NN)cc3O)n[nH]c2C(F)(F)F)cc1 | 4 | 5 | 0 | 32* | 25 | 24
Cc1nc2ccc(C(=O)N3c4ccccc4N=C(c4ccc(C(F)(F)F)cc4)C3C(=O)NC(C)(C)C)cc2[nH]1 (configuration not stated) | x | x | x | 26* | 9 | -1
O=C(NC(=S)Nc1ccc2c(c1)OCCO2)c1ccccc1 | 31 | 5 | 3 | 25* | -7 | 2
Cc1c(-c2nc(N)nc(Nc3ccc(F)cc3)n2)oc2ccccc12 | 11 | -2 | -4 | 33* | 22 | 2
Cc1ccc(NC(=O)c2cc3ccccc3oc2=N)cc1 | -3 | 1 | 3 | -2 | -5 | x
CN(C)C1=NC[C@H](Cc2ccccc2)N1CCCC1CCCC1 | -1 | -1 | 2 | 10 | 12 | x
Cc1cc(N2CCN(C(c3ccccc3)c3ccccc3)CC2)n2ncnc2n1 | 5 | 3 | -1 | 15 | -4 | x
CC(C(=O)Nc1nc(-c2ccc(F)c(F)c2)cs1)N1C(=O)C2CC=CCC2C1=O (configuration not stated) | 13 | 2 | -2 | 27* | 6 | 2
CN1C(=O)[C@H]2[C@@H](c3ccc(C(F)(F)F)cc3)N[C@]3(CCCN(Cc4ccco4)C3=O)[C@H]2C1=O | x | x | x | -6 | 1 | x
SMILES | PREPL inhibitor | IDE cell activ | IDE inh | ARFGAP1 inhibitor | ASAP1 GAP inh | ARFGAP1 inh conf
CCOC(=O)C1CCN(C(=O)C(=O)Nc2ccc3nc4n(c(=O)c3c2)CCCCC4)CC1 | -11 | 3 | 2 | 3 | 8 | x
NCCCn1c(C(=O)c2cc(Cl)c(N)c(Cl)c2)c2ccc(C(F)(F)F)cc2[n+]1[O-] | 21 | 1 | 7 | 6 | 5 | x
CCN1CCN(c2ccc(S(=O)(=O)N3CCOCC3)cc2NC(=O)/C=C/c2ccc([N+](=O)[O-])cc2)CC1 | 38 | -7 | 2 | 37* | 13 | 37*
CCCCn1c(N)c(N(CC(C)C)C(=O)CCNC(=O)c2ccc([N+](=O)[O-])cc2)c(=O)[nH]c1=O | x | -1 | x | 18 | -16 | x
CC(C)=CCC/C(C)=C/CNC(=O)C[C@H]1C[C@H](C(=O)N2CCOCC2)[C@@]2(C)c3[nH]c4ccc(Cl)cc4c3CCN2C1=O | x | 4 | x | -1 | -2 | x
CC(C)NC(=O)OC[C@@H]1CSCCS(=O)(=O)N1 | x | x | x | -8 | 3 | x
CC(=O)Nc1ccc(-c2csc(NC(=O)Cc3cccc(F)c3)n2)cc1 | 10 | 2 | 4 | 31* | 12 | 13
CC(C)Cn1c(N)c(C(=O)CSc2nc3ncc(Cl)cc3[nH]2)c(=O)n(C)c1=O | -4 | 3 | -2 | 25* | 11 | 10
CN(c1cccnc1)c1ccc(NC(=O)Cc2c[nH]c3ccccc23)cc1-c1ccc(F)c(F)c1 | x | x | x | 25* | 3 | 6
COCCNc1nc(NCCN2CCNC2=O)c2sccc2n1 | x | x | x | -5 | -10 | x
Cc1cc(Oc2nc3ccccn3c(=O)c2/C=C(\C#N)C(=O)NC2CCS(=O)(=O)C2)ccc1Cl (configuration not stated) | 19 | 3 | 6 | 0 | -1 | x
COc1ccc(C(=O)N/C(=C/c2ccccc2F)C(=O)NCCN2CCOCC2)cc1OC | -1 | 3 | -12 | -4 | 9 | x
CC1(C)Cc2c(cnn2-c2ccccc2)-c2c1c1ccccc1n2CC(O)CCl (configuration not stated) | 28 | 5 | -1 | 26* | 7 | 7
COc1ccc(NC(=O)C2CCCN(S(=O)(=O)c3ccc4c(c3)CC(C)N4C(C)=O)C2)cc1 (configuration not stated) | 5 | -4 | -1 | 26* | -2 | 1
Cc1cc(=O)[nH]c(SCC(=O)N2CCCC(C)C2)n1 (configuration not stated) | 0 | 10 | 4 | 3 | 1 | x
O=C(NCCCO)C(=O)Nc1cc2c3c(c1)CCC(=O)N3CCC2 | 1 | 4 | 0 | 27* | -2 | 0
CCN1C(=O)N(C)C(N(O)C(=O)NC)C1(C)C (configuration not stated) | -3 | 0 | 1 | 26* | -7 | -6
O=C(COc1ccc(Cl)cc1Cl)NCCSc1ccc(Cl)cc1 | -65 | 5 | 1 | 29* | 4 | -2
Cn1nc(C(C)(C)C)cc1N1C(=O)CCC1(C)C(=O)NC1CCCC1 (configuration not stated) | x | x | x | -9 | 6 | x
